Screens deposited in PubChem BioAssay by The Scripps Research Institute Molecular Screening Center.
Rows were chosen to be rich in hits. Some 3.3% of all compounds tested hit in one or more screens of this group.
mABHD4 FP: ABHD4 inhibitors, primary screen, biochemical, fluorescence polarization, mouse; (Lyso)-N-acylphosphatidylethanolamine lipase (Mus musculus), Q8VD66; purified mABHD4, FP-Rh probe fluorescence polarization; inhibition, % at 8.92 µM; 370,000 tested, 0.54% active; AID 720543, 2013;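 active means inhibition exceeding the mean over every tested compound plus 3 SD, cut at about 30% in these data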;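 further: 0% = plate median of compound wells and 100% = S159A mutant with DMSO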
Target sequence (Q8VD66 whole entry, looked up): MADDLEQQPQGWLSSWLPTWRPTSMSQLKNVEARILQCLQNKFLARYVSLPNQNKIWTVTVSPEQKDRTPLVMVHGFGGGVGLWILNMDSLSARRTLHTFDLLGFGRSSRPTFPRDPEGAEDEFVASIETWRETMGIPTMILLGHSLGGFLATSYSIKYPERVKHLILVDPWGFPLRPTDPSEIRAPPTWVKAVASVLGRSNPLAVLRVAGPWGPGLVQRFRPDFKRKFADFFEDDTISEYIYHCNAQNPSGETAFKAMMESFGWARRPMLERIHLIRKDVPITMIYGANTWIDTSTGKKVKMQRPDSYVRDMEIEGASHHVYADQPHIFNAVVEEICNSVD
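assay system = mABHD4 protein | compound dosing = single nominal dose of 8.92 µM, 0.89% DMSO final | read-out basis = percent inhibition of probe binding, normalized to plate controls | schedule = Enzyme–compound pre-incubation 45 min, then probe 60 min, both 25 °C | detection = fluorescence polarization, excitation 525 nm, emission 598 nm, BODIPY TMR filters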
PRMT1 FP inh: PRMT1 methyltransferase inhibitors, primary screen, biochemical, fluorescence polarization; Protein arginine N-methyltransferase 1 (Homo sapiens), Q99873; recombinant PRMT1, activity-based probe fluorescence polarization; inhibition, % at 2.79 µM; 370,000 tested, 1.3% active; AID 652257, 2013;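 active means inhibition above about 21% made by adding two undisclosed values, limit read from the data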
SIAE primary: human SIAE inhibitors, primary screen, biochemical, fluorescence polarization, FP-Rh probe, 1536-well HTS; Sialate O-acetylesterase (Homo sapiens), Q9HAT2; SIAE FP-Rh probe binding; 370,000 tested, 0.69% active; inhibition, % at 9.66 µM; AID 1053197, 2014;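 active means inhibition above a cutoff: mean of compounds within the control limits plus 3 SD of those, cut at about 17% in these data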;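 further: 0% = plate median of compound wells and 100% = probe without SIAE protein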
rCAG RNA binder: binders of r(CAG) RNA repeats, primary screen, biochemical, fluorescence. inhibition, % at 3 µM. AID 651821, 2012. 370,000 tested, 1.3% active. r(CAG) RNA repeat, TO-PRO-1 dye displacement fluorescence;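 active means inhibition above the plate cutoff, the mean of all test compounds on that plate plus 3 SD, cut at about 35% in these data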;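 further: 0% = DMSO alone and 100% = 100 µM mitoxantrone as full dye displacement; higher means more dye released from RNA so lower well fluorescence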
TCR CD3 inh: inhibitors of human TCR-CD3 interaction, primary screen, biochemical, fluorescence, TAMRA-labeled TCR probe | T-cell receptor (TCR) | inhibition, % at 9.4 µM | 360,000 tested, 0.37% active | AID 651800, 2012; in the data active means inhibition above about 19%;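 further: recombinant mutant TCR 2C K166C tagged with TAMRA read by polarization; 0% = receptor in buffer alone and 100% = receptor with positive control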
rCAG binder conf: small molecules binding CAG repeat RNA – biochemical, fluorescence, confirmation; shares compounds with rCAG RNA binder; r(CAG) RNA repeat, TO-PRO-1 dye displacement fluorescence; inhibition, % at 3 µM; 4,300 tested, 70% active;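 active means inhibition above a per-plate cutoff, the mean inhibition of sample wells plus 3 SD, cut at about 35% in these data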;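 further: loss of TO-PRO-1 fluorescence as compound displaces dye from 1x1 AA loop RNA; 0% = DMSO only wells and 100% = 100 µM mitoxantrone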
DNA CAG counter: displacement of TO-PRO-1 from CAG DNA duplex, counter-screen for rCAG RNA repeat binder project, biochemical, fluorescence, TO-PRO-1 dye, d(CAG) DNA oligo; d(CAG) DNA oligo TO-PRO-1 dye displacement; inhibition, % at 3 µM; 4,300 tested, 94% active; shares compounds with rCAG RNA binder;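 active means inhibition above its plate's cutoff, the mean test-well inhibition plus 3 SD, cut at about 4.8% in these data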;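 further: 0% = DNA dye mix with DMSO and 100% = 100 µM mitoxantrone; hits displace the dye from DNA and so lower well fluorescence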
PRMT1 confirm: PRMT1 methyltransferase inhibitors, confirmation, biochemical, fluorescence polarization, triplicate; shares compounds with PRMT1 FP inh; recombinant His-PRMT1, activity-based probe fluorescence polarization; inhibition, % at 2.79 µM; 3,300 tested, 42% active;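 active means mean inhibition across replicates above the hit cutoff derived for the earlier primary screen, cut at about 22% in these data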
ABHD4 confirm: ABHD4 inhibitors, retest, confirmation, biochemical, fluorescence polarization, mouse. AID 720658, 2013. 1,800 tested, 55% active. purified mABHD4, FP-Rh probe fluorescence polarization. shares compounds with mABHD4 FP. inhibition, % at 8.92 µM;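 active means mean inhibition across replicates above the hit cutoff set in the primary screen, cut at about 30% in these data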;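 further: 0% = wild-type ABHD4 with DMSO and 100% = catalytically dead S159A mutant with DMSO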
* = called active by the depositor; . = not tested or not shown.

SMILES | mABHD4 FP | PRMT1 FP inh | SIAE primary | rCAG RNA binder | TCR CD3 inh | rCAG binder conf | DNA CAG counter | ABHD4 confirm | others
O=C(NC1CCCCN(Cc2cccc(Cl)c2)C1=O)c1cccc(C(F)(F)F)c1 (stereo unspecified) | 2.8 | -1.4 | -1.3 | -4.0 | . | . | . | .
COC(=O)CNC(=O)C1Nc2ccc(OC(F)(F)F)cc2C2C=CCC12 (stereo unspecified) | 46.9* | 36.7* | 5.3 | 38.6* | -1.0 | 1.0 | -0.2 | -3.7 | PRMT1 confirm=2.3
Cc1ccc(-n2cccc2/C=C2/C(=N)N3C(=NC2=O)SN=C3S(C)(=O)=O)cc1 | -88.4 | 1.5 | -38.1 | 89.3* | -1.9 | 83.7* | 49.5* | .
Cc1ccc(/C=C2\SC(=S)N(CC3CCCO3)C2=O)o1 (stereo unspecified) | 29.6* | 23.4* | 5.3 | 46.5* | -6.9 | 40.1* | 15.3* | -15.6
C=CCn1c(O)c(N=Nc2ccccc2O)c2ccccc21 | 10.7 | 14.7 | 15.9 | 18.8 | 4.9 | . | . | .
O=C(CCCN1C(=O)/C(=C\c2ccco2)SC1=S)Nc1ccc2ccccc2c1 | -18.3 | 4.3 | -1.4 | 31.1 | -9.5 | . | . | .
COc1ccc(/C=N/Nc2snc(SC)c2C#N)cc1OC | 34.7* | 6.8 | -4.3 | 50.2* | 0.9 | 35.7* | 11.0* | 34.2*
Cc1c(C(=O)O)cccc1-c1ccc(/C=N/Nc2ccc(Br)cc2)o1 | 34.6* | 3.7 | 13.9 | 50.1* | 6.7 | 64.4* | 21.5* | 41.6*
O=C(C1CCC1)n1ccc2ccc(-c3ccc4ccn(Cc5ccccc5)c4c3)cc21 | -2.1 | -2.6 | -3.9 | 6.0 | . | . | . | .
Cc1ccccc1-n1c(SC/C(O)=C(\C#N)c2nc3ccccc3[nH]2)nnc1-c1ccncc1 | 10.2 | 0.5 | -3.7 | 7.9 | 4.1 | . | . | .
O=S(=O)(Nc1nc(-c2ccco2)c(-c2ccco2)s1)c1ccc(F)cc1F | 46.9* | 45.0* | -1.3 | 61.6* | 11.0 | 52.9* | 19.9* | 12.2 | PRMT1 confirm=19.7
O=C(O)Cn1cc(/C=N/Nc2ccc([N+](=O)[O-])cn2)c2ccccc21 | 7.1 | 28.3* | -2.5 | 37.4* | -12.3 | 27.4 | 7.5* | . | PRMT1 confirm=6.3
CCOc1cc(C(N)=O)cc(Br)c1OCC | -0.3 | -2.4 | 10.0 | -2.9 | 11.1 | . | . | .
CC(C)OC(=O)c1sc2nc(-c3ccccc3)ccc2c1N | 0.1 | 9.6 | -5.2 | 9.2 | -6.2 | . | . | .
Cc1ccccc1Cn1ccc2ccc(-c3ccc4ccn(Cc5ccccc5)c4c3)cc21 | 5.0 | -0.1 | 0.9 | 8.8 | . | . | . | .
CC(C(=O)O)c1ccc2c(c1)[nH]c1ccc(Cl)cc12 (stereo unspecified) | -7.0 | -1.4 | 0.3 | 10.6 | 2.8 | . | . | .
COc1cc(NC(=O)C2CCCN(S(=O)(=O)c3ccccc3)C2)cc(OC)c1 (stereo unspecified) | -3.3 | -2.0 | 0.1 | -0.5 | . | . | . | .
CC(NC(=O)CNC(=O)C1CCCCC1)c1ccc(S(N)(=O)=O)cc1 (stereo unspecified) | -2.6 | -2.6 | -1.6 | 1.5 | 2.1 | . | . | .
O=C1/C(=C/c2ccco2)SC(=S)N1CC1CCCO1 (stereo unspecified) | 32.4* | 34.7* | 8.7 | 46.1* | -10.6 | 16.3 | 8.6* | 5.1 | PRMT1 confirm=5.9
COc1ccc(-n2c(SCC(=O)Nc3ccc(S(=O)(=O)Nc4cc(C)nc(C)n4)cc3)nnc2-c2ccco2)cc1 | -8.9 | 1.4 | -0.5 | 34.2 | . | . | . | .
